Reference: ChEMBL document CHEMBL1128303, “Novel non-nucleoside inhibitors of HIV-1 reverse transcriptase. 3. Dipyrido[2,3-b:2',3'-e]diazepinones” (J Med Chem, 1995)

What was measured:
[1] = target: Human immunodeficiency virus type 1 reverse transcriptase (Human immunodeficiency virus 1, UniProt Q72547); test: In vitro for inhibition of HIV-1 reverse transcriptase.
[2] = target: Human immunodeficiency virus type 1 reverse transcriptase (Human immunodeficiency virus 1) (UniProt Q72547); test: In vitro for inhibition of HIV-1 reverse transcriptase at 1 uM
How it was run: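 Compounds were first screened as percent enzyme inhibition at a single 1 μM concentration. IC50 was not determined for compounds giving under 35% inhibition at 1 μM.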

IC50 [1] [nM] | inhibition [2] [%] | SMILES
190 |  | CCN1c2cc(C)c(C)nc2N(C)C(=O)c2cccnc21
70 |  | CCN1c2ncccc2C(=O)N(C)c2ccc(-c3cccc(N)c3)nc21
 | < 35 | CCN1c2cc(Br)c(Br)nc2N(C)C(=O)c2cccnc21
 | < 35 | CCN1c2ccc([N+](=O)[O-])nc2N(C)C(=O)c2cccnc21
150 |  | CCN1c2cc(C)c(C)nc2N(C)C(=O)c2cc(N)cnc21
1000 |  | CN1C(=O)c2cccnc2N(C2CC2)c2ccc(Cl)nc21
90 |  | CN1C(=O)c2cccnc2N(C2CC2)c2nc(Cl)ccc21
 | < 35 | CCN1c2cccnc2N(C)C(=O)c2cc(Br)cnc21
1760 |  | CCN1c2ccc(C)nc2N(C)C(=O)c2cccnc21
1300 |  | CCN1c2cccnc2N(C)C(=O)c2cccnc21
 | < 35 | CCN1c2ncccc2C(=O)N(C)c2cc([N+](=O)[O-])cnc21
1300 |  | CCN1c2ncc(Br)cc2C(=O)N(C)c2cccnc21
280 |  | CCN1c2cccnc2N(C)C(=O)c2cc(N)cnc21
1000 |  | CCN1c2nc(C)ccc2C(=O)N(C)c2cccnc21
760 |  | CN1C(=O)c2cccnc2N(C2CC2)c2cc(Cl)cnc21
290 |  | CN1C(=O)c2cccnc2N(C2CC2)c2ncc(Cl)cc21
 | < 35 | CCN1c2cc(-c3cccc(N)c3)cnc2N(C)C(=O)c2cccnc21
 | < 35 | CCN1c2ncccc2C(=O)N(C)c2nccc(C)c21
 | < 35 | CCN1c2cccnc2N(C)C(=O)c2ccc(C)nc21
130 |  | CCN1c2ncc(N)cc2C(=O)N(C)c2cccnc21
550 |  | CCN1c2cc(Br)cnc2N(C)C(=O)c2cccnc21
